The values that follow come from ChEMBL document CHEMBL5046304, “Novel Pyridazin-3(2H)-one-Based Guanidine Derivatives as Potential DNA Minor Groove Binders with Anticancer Activity” (ACS Med Chem Lett, 2022).

One test deals with NCI-H460. Description: Cytotoxicity against human NCI-H460 cells assessed as reduction in cell viability at 100 uM after […] by MTT assay. The test is classed as functional. Summed up: (§1)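 Percentage inhibition of cell viability; values are means of three experiments.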
(Tetrazolium assays rely on reduction of a dye to a coloured formazan, in cell work by metabolically active cells.)

Test [1] has as its system A2780. As to the kind of experiment: Cytotoxicity against human A2780 cells assessed as reduction in cell viability at 100 uM after 96 hrs by MTT assay. The test is classed as functional. In a few lines: as §1
The test system of a further test is MCF7. Description: Cytotoxicity against human MCF7 cells assessed as reduction in cell viability at 100 uM after 96 hrs by MTT assay. The test is classed as functional. In a few lines:
as §1

Another test deals with Salmon testes DNA. Description: Binding affinity to salmon sperm DNA assessed as thermal stability by measuring change in melting temperature at 15 uM at pH 7 by spectrophotometric analysis. The test is classed as nucleic-acid assay. As to conditions: Salmo salar.
In test [2] the test system is A2780. As to the kind of experiment: Cytotoxicity against human A2780 cells assessed as reduction in cell viability measured after 96 hrs by MTT assay. The note with it: A2780, 96 h. The test is classed as functional, cell-based.

Where only a bound is given, the exact number is not on record here.

As to `Cn1nc(CNC(=N)N)ccc1=O`, the inhibition (usually the change of the read-out against control, counted positive when it falls) at 100 µM in the test on NCI-H460 stood at 4%; with A2780 [1], 11%; in the test on MCF7 it was 20%.

For the compound `N=C(N)NCc1ccc(Cn2nc(CNC(=N)N)ccc2=O)cc1`, the ΔTm – broadly, the shift of the melting midpoint relative to a reference – with Salmon testes DNA is 1.4 °C.

For `Cn1nccc(CNC(=N)N)c1=O`, the inhibition at 100 µM with NCI-H460 worked out at 1%; in the test with A2780 [1], 18%; in the test on MCF7, 1%.

On to `N=C(N)NCc1cnn(Cc2ccccc2)c(=O)c1`, for which the results for the inhibition at 100 µM in the test with NCI-H460, with A2780 [1] and in the test on MCF7 were 1%, 40% and 13%, respectively.

Turning to `N=C(N)NCc1ccc(Cn2ncc(CNC(=N)N)cc2=O)cc1`, the ΔTm with Salmon testes DNA came to 1.2 °C. The inhibition at 100 µM in the test on NCI-H460 was 35%; with A2780 [1], 33%; in the test on MCF7 it was 23%.

Regarding `Cc1cc(=O)n(Cc2ccc(CNC(=N)N)cc2)nc1CNC(=N)N`, the IC50 (as a rule, the concentration needed to halve the response being measured) in the test on A2780 [2] is 21 µM. In the test with Salmon testes DNA, the ΔTm was found to be 1.2 °C. In addition, the inhibition at 100 µM in the test on NCI-H460 was found to be 34%; in the test on A2780 [1], 59%; with MCF7 it was 22%.

As to `COCc1ccc(Cn2nccc(CNC(=N)N)c2=O)cc1`, the inhibition at 100 µM amounted to 1% in the test with NCI-H460 and 38% with A2780 [1].

As to `Cc1cc(=O)n(Cc2ccc(CCl)cc2)nc1CNC(=N)N`, the IC50 in the test on A2780 [2] was over 100 µM. Besides, the inhibition at 100 µM was found to be 7% in the test on NCI-H460, 54% in the test on A2780 [1] and 25% with MCF7.

For `Cc1cc(=O)n(Cc2ccccc2)nc1CNC(=N)N`, the results for the inhibition at 100 µM in the test on NCI-H460, in the test with A2780 [1] and in the test with MCF7 were 2%, 23% and 18%, respectively.

On to `Cc1cc(=O)n(Cc2ccc(CF)cc2)nc1CNC(=N)N`, for which the results for the inhibition at 100 µM with NCI-H460, in the test with A2780 [1] and with MCF7 were 5%, 34% and 13%, respectively.

Regarding `N=C(N)NCc1ccc(Cn2nccc(CNC(=N)N)c2=O)cc1`, in the test on Salmon testes DNA, the ΔTm amounted to 1.1 °C.

Regarding `Cc1cc(=O)n(C)nc1CNC(=N)N`, the inhibition at 100 µM in the test on NCI-H460 is 2%; in the test on A2780 [1], 20%; in the test with MCF7, 12%.

For the compound `N=C(N)NCc1ccnn(Cc2ccccc2)c1=O`, the inhibition at 100 µM in the test on NCI-H460 turned out to be 15%; with A2780 [1], 41%; in the test on MCF7, 46%.

Turning to `Cn1ncc(CNC(=N)N)cc1=O`, the inhibition at 100 µM in the test on NCI-H460 turned out to be 13%; in the test on A2780 [1] it was 24%; with MCF7, 2%.
